# Bioassay records from PubChem.
# PostGolgi yeast = growth inhibition of a yeast mutant, post-Golgi transport screen | post-Golgi transport phenotypic cell assay | inhibition, % at 10 µM | 98,000 compounds, 0.9% hits | AID 739;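 further: yeast cells grown in 1536-well plates; yeast grown about 18 h at 30C before absorbance read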
# tolC growth inh = growth inhibitors of E. coli BW25113 tolC mutant. 65,000 compounds, 2.2% hits. growth inhibition, % at 10 µM (by protocol). OD615;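 active means growth inhibition at or above a cutoff equal to the mean over every tested compound plus 3 SD, cut at about 60% in these data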;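 further: growth measured after 20 h incubation at 37 °C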
#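 Test system: tolC-deleted E. coli BW25113 | Medium: LB with kanamycin 50 µg/mL | Compound dosing: Single concentration, 10 µM final per compound | Schedule: 37 °C, 20 h exposure | Measured by: OD at 615 nm | Evaluation: Percent growth inhibition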
# E coli WT exp = blocks growth of wild type E. coli BW25113; OD600 absorbance; growth inhibition, % at 100 µM; 98,000 compounds, 0.15% hits; AID 710;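 active means growth inhibition above about 50% at one test dose, limit read from the data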;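 further: growth measured after 20 h incubation at 37 °C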
# PLAP act = activates human placental alkaline phosphatase | P05187 | purified PLAP enzyme, luminescent substrate read-out; stronger effect = higher value | activation fold at 20 µM | 96,000 compounds, 1.2% hits; in the data active means activation fold above about 2
# Target sequence (P05187 whole entry, looked up): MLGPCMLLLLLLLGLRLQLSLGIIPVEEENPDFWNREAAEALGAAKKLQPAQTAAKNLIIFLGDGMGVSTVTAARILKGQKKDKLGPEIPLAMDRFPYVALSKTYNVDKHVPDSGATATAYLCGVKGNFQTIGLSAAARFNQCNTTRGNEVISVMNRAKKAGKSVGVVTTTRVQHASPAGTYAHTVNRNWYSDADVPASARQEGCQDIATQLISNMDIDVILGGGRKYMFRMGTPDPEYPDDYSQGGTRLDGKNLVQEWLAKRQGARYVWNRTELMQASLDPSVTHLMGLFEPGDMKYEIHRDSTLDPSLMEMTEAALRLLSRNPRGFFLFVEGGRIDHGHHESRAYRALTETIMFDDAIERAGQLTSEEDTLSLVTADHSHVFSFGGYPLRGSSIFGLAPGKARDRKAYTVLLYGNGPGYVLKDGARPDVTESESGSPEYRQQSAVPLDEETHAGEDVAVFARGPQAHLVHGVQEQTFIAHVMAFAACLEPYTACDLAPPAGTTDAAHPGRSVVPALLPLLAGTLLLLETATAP
# PostGolgi ctrl = growth of the yeast control strain, post-Golgi counter-screen; 98,000 compounds, 5% hits; inhibition, % at 10 µM; efflux-deficient yeast background strain, growth absorbance A615, 16 h
# * marks the source's active call; other numbers are inactive results; x = not tested or not shown. Compounds with a hit are over-represented: about 7.2% of the library has one in this group of screens. Unless noted, no stated cut-off is given here; in the data, active means inhibition above about 30%; inactive means the rest.
SMILES,PostGolgi yeast,tolC growth inh,E coli WT exp,PLAP act,PostGolgi ctrl
CC(C)c1ccc(-c2nnn(Cc3nc4ccccc4s3)n2)cc1,1.6,80.0*,-15.0,0.8,16.1
COc1ccc2[nH]c3nc(SCc4nnc(-c5ccc(C)cc5)o4)nnc3c2c1,-0.3,-2.7,-1.0,1.4,1.9
CCOC(=O)c1ccc(Oc2nc(NC(C)(C)C)nc(N(C)C)n2)cc1,-12.4,65.9*,-12.0,1.7,13.1
O=S(=O)(Nc1nc2ccccc2nc1NCc1ccco1)c1ccccc1,12.3,71.1*,1.0,0.9,28.5
Cc1ccc(-c2cc(C#N)c(=O)n(Cc3c(Cl)cccc3Cl)c2)cc1,1.9,x,-11.0,0.9,5.3
CC1C(=O)C(C)C(c2ccc3c(c2)OCO3)NC1c1ccc2c(c1)OCO2 (centres undefined),4.3,-6.2,-8.0,0.8,35.4*
Cc1ccccc1-c1nc2ccccc2c(=O)n1/N=C/c1ccccc1[N+](=O)[O-],-0.5,x,-3.0,0.9,46.6*
COc1ccc(Cl)cc1N/C(N)=N/c1nc(CSc2ccc(C)cc2)cc(=O)[nH]1,12.0,x,-1.0,2.6*,0.1
CC(C)CC(=O)O/N=C1\C(=O)N(Cc2ccc(Cl)cc2)c2ccc([N+](=O)[O-])cc21,8.3,x,11.0,1,32.9*
Brc1cc(Br)c2nc(-c3ccc(N4CCOCC4)cc3)ccc2c1,3.0,x,-9.0,1.2,36.5*
CN1/C(=C/C(=O)C2CCC2)Sc2ccccc21,21.0,1.4,16.0,0.9,-2.1
Cc1nc(NCc2ccc3c(c2)OCO3)c2oc3ccccc3c2n1,-1.0,24.8,-7.0,x,23.8
COc1ccc(S(=O)(=O)N2CCC(C(=O)Nc3ccccc3C)CC2)c2cccnc12,-3.9,3.8,-2.0,1.7,-4.2
COC(=O)NC1CCC(CC2CCC(NC(=O)OC)CC2)CC1 (centres undefined),13.8,x,0.0,1.2,49.5*
COc1ccc(OC)c(C2=NOC(C(=O)NCc3ccco3)C2)c1 (centres undefined),-9.2,x,6.0,1.2,11.2
COc1cccc(/C=N/NC(=O)CSc2nnc(C)n2-c2ccccc2)c1O,0.5,x,19.0,2.1*,-5.4
CCOC(=O)N1CCN(c2nc(-c3ccc(F)cc3)cs2)CC1,-4.6,92.5*,-5.0,0.9,7.0
Cc1cccc(C)c1NC(=S)N1CCC(N(C)CC2CCCO2)CC1 (centres undefined),4.8,x,3.0,0.8,3.6
O=C(Nc1nc2ccccc2s1)C1CC(=O)N(c2ccc(Cl)cc2)C1 (centres undefined),14.3,x,-5.0,0.9,39.9*
CC(C)CN1C(=O)c2ccc(NC(=O)c3cccs3)cc2C1=O,-3.3,x,-11.0,1,6.0
O=C(CNC1CCCCCC1)Nc1ccccc1N1CCCCC1,2.0,x,15.0,1.2,11.3
COc1cc(/C=C(\C#N)c2nc3ccccc3[nH]2)ccc1Oc1ccc([N+](=O)[O-])cn1,15.4,x,-11.0,0.9,1.7
CCC(=O)NC(=S)Nc1cccc(Cl)c1N1CCCCC1,1.6,x,-5.0,1.1,44.8*
CCS(=O)(=O)Nc1ccc(C2=NN(C(=O)c3ccco3)C(c3ccc(C)cc3)C2)cc1 (centres undefined),-3.7,x,-11.0,1.2,-4.8
N#Cc1nc(-c2ccccc2F)oc1NC1CCCCC1,2.7,16.1,-7.0,1,x
SMILES,PostGolgi yeast,tolC growth inh,E coli WT exp,PLAP act,PostGolgi ctrl
Cc1cc(NC(=O)CCC(=O)N(CCC(C)C)CC(=O)NCC2CCCO2)no1 (centres undefined),-0.3,-6.6,11.0,1.4,38.3*
Cn1c(=O)c2nc(-c3ccccc3)oc2c2ccccc21,8.5,37.3,-9.0,0.9,61.3*
O=C(NCc1cccnc1)C1CC(=O)N(CCc2ccccc2)C1 (centres undefined),13.9,x,3.0,1,25.4
COc1cccc(CNc2nc3nc(C)cc(C)n3n2)c1,-9.8,-7.1,-4.0,1.2,5.1
Cn1c(=O)c(Cc2ccccc2)c(O)c2ccccc21,2.4,x,1.0,0.9,49.1*
Cc1csc(SCC(=O)Nc2nc(-c3ccccc3)cs2)n1,0.8,91.1*,0.0,1.1,15.4
Cc1ccc(C(=O)NCCSC2CCCCC2)cc1S(=O)(=O)Nc1ccccc1,-3.4,x,-8.0,0.9,14.8
Cc1cc(/C=C(\C#N)C(=O)Nc2ccccc2)c(C)n1-c1ccc2c(c1)OCO2,-5.7,x,-12.0,1.3,55.4*
COc1cc(NS(=O)(=O)c2ccc(N/C=C(\C#N)c3nc4cc(Cl)ccc4o3)cc2)nc(OC)n1,-2.0,x,-16.0,2.1*,1.5
CCOc1ccc2c(c1)c(C(C)=O)c(C)n2-c1ccccc1,-1.6,x,-3.0,0.8,41.1*
